Here are results for one molecule from ChEMBL document CHEMBL1121733, “Synthesis and evaluation of ureido- and vinylureidopenicillins as inhibitors of intraruminal lactic acid production” (J Med Chem, 1981).

Data set [1] can be described thus: Lipophilicity estimated on reversed phase TLC. It counts as physicochemical. Conditions: silicone oil-coated silica gel plates, 30% MeOH in pH 7.0 buffer. In outline:
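Reversed-phase TLC on silica gel G plates dipped in 20 vol % silicone oil in hexane and dried. Mobile phase 30 vol % MeOH in pH 7.0 buffer. ΔR_M measured against a reference compound run on every plate, averaged over 2–6 plates.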

In a further data set the test system is Escherichia coli. The data set is described as follows: In vitro Minimum inhibitory concentration against Escherichia coli ATCC 25922. The class given is functional. In outline: (§1)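 Twofold broth microdilution from 200 to 0.0008 µg/mL in brain–heart infusion broth with 0.066 g/L tetrazolium chloride. Inoculum was 1 µL of a 1:10 dilution of an 18 h, 37 °C culture. Plates incubated 16 h at 37 °C, with growth read as red precipitate. Triplicate trays per compound per organism.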

In data set [2] the test system is Staphylococcus aureus. The data set is described as follows: In vitro Minimum inhibitory concentration against Staphylococcus aureus ATCC 6538P (penicillin G sensitive). The class given is functional. The method in brief: as §1
Data set [3] relates to Staphylococcus aureus. In words: In vitro Minimum inhibitory concentration against Staphylococcus penicillin G resistant). The class given is functional. The method in brief:
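Broth microdilution in brain–heart infusion broth with 0.066 g/L tetrazolium chloride. Serial twofold dilutions from 200 to 0.0008 µg/mL. Inoculum: 1 µL of a 1:10 dilution of an 18 h, 37 °C culture. Incubated 16 h at 37 °C; growth read as red precipitate. MIC taken from triplicate trays per compound per organism.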

In a further data set the test system is Streptococcus pyogenes. In words: In vitro Minimum inhibitory concentration against Streptococcus pyogenes ATCC 8668. It counts as functional. The method in brief: as §1
In the next data set the test system is Enterococcus faecium. In words: In vitro Minimum inhibitory concentration against Streptococcus faecium ATCC 8043-2. It counts as functional. In outline: as §1
A short description of data set [4]: Effective inhibition concentration for reduction of lactic acid production to less than 10% of control. It counts as functional. In outline: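 Bovine rumen fluid from a fistulated animal, strained through cheesecloth, mixed 1:1 with CO2-saturated buffer (glucose 27 g/L, trypticase 1.50 g/L, Na2HPO4 4.26 g/L). Compounds retested from 0.5 mg/mL stock serially diluted to 0.004 mg/mL, duplicate tubes, 5.5 h at 39 °C. Stopped with 25% metaphosphoric acid, centrifuged, l(+)-lactate measured enzymatically. Value is the minimum concentration giving lactate below 10% of no-compound control.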

Data set [5] in a line: Effective inhibition concentration for reduction of propionic acid production to less than 95% of control. The class given is functional. In outline:
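Rumen fluid from a fistulated bovine, strained and mixed 1:1 with CO2-saturated buffer with moderate substrate at normal intraruminal pH (volatile fatty acid model). Retest dilutions from 0.5 mg/mL stock down to 0.004 mg/mL, triplicate tubes, 9 h. Stopped with 25% metaphosphoric acid, centrifuged, propionate measured by GC-FID. Value is the minimum concentration giving propionate below 95% of control.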

Data set [6] in a line: Percent inhibition of lactic acid production by the compound at 0.5 p.p.m. The class given is functional. Also noted: scale not given: the % may be the effect or the level left. The method in brief:
(§2)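 Screen at 50, 5 and 0.5 µg/mL of incubation contents in strained bovine rumen fluid mixed 1:1 with CO2-saturated glucose/trypticase buffer, 5.5 h at 39 °C. Stopped with metaphosphoric acid, l(+)-lactate measured enzymatically. Expressed as lactate production as % of control incubations without compound.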

Data set [7] in a line: Percent inhibition of lactic acid production by the compound at 50 p.p.m. It counts as functional. On the set-up: scale not given: the % may be the effect or the level left. The method in brief: as §2
Data set [8] can be described thus: Percent inhibition of lactic acid production by the compound at 5 p.p.m. It counts as functional. On the set-up: scale not given: the % may be the effect or the level left. In outline:
as §2

Take `CC1(C)SC2C(NC(=O)NCCc3ccccc3)C(=O)N2[C@H]1C(=O)[O-].[Na+]` (stereo partly specified): the “Delta RM” value in data set [1] was -0.6. In addition, the MIC against Escherichia coli was determined as 100 µg/mL; with Staphylococcus aureus [2] it was 0.1 µg/mL; in the data set on Staphylococcus aureus [3] it was 50 µg/mL; in the data set on Streptococcus pyogenes it was 0.1 µg/mL; against Enterococcus faecium it was 3.12 µg/mL. The molecule further came in with a Concentration in data set [4] of 0.31 µg/mL. Also, the Dose in data set [5] is 5 µg/mL. For the same molecule, the values for the Control in data set [6], in [7] and in data set [8] were 4%, 9% and 6%, respectively.

What is called MIC is the smallest concentration in the dilution series that meets the test's criterion for growth inhibition.
